According to ChEMBL document CHEMBL5653631, “A Potent and Selective ULK1 Inhibitor Suppresses Autophagy and Sensitizes Cancer Cells to Nutrient Stress” (iScience, 2018):
Each block holds one molecule with its values, some of them ahead of it.

Tests used:
[1] = target: ALK tyrosine kinase receptor (Homo sapiens) (UniProt Q9UM73); assay: Inhibition of human recombinant ALK at 500 nM in presence of ATP by radiometric assay relative to control
Procedure, shortened: (§1)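 Panel of 327 recombinant human kinases in radiometric activity assays, each screened in duplicate at a single inhibitor concentration; percent activity remaining relative to vehicle control, percent inhibition taken as 100 minus activity remaining.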

[2] = target: Fibroblast growth factor receptor 2 (Homo sapiens) (UniProt P21802); assay: Inhibition of human recombinant FGFR2 at 500 nM related to control ULK1
[3] = target: Ribosomal protein S6 kinase alpha-5 (Homo sapiens) (UniProt O75582); assay: Inhibition of human recombinant MSK1 at 500 nM related to control ULK1
[4] = target: T1, Phosphorylase b kinase gamma catalytic chain, liver/testis isoform (Homo sapiens) (UniProt P15735); assay: Inhibition of human recombinant PHKg2 at 500 nM related to control ULK1
T1 sequence (whole entry): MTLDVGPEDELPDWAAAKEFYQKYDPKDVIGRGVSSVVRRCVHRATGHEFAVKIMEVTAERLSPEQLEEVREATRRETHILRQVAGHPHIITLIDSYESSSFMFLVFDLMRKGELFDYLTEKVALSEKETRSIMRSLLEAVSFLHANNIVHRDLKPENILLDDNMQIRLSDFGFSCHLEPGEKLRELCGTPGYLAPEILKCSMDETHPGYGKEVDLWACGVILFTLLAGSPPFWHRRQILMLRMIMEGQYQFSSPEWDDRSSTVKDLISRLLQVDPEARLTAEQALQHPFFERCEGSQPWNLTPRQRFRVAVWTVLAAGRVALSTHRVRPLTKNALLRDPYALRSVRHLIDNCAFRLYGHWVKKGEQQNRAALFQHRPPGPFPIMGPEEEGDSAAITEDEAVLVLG

[5] = target: Serine/threonine-protein kinase PAK 1 (Homo sapiens) (UniProt Q13153); assay: Inhibition of human recombinant PAK1 at 500 nM related to control ULK1
[6] = target: Rhodopsin kinase GRK7 (Homo sapiens) (UniProt Q8WTQ7); assay: Inhibition of human recombinant GPRK7 at 500 nM in presence of ATP by radiometric assay relative to control
[7] = target: ALK tyrosine kinase receptor (Homo sapiens) (UniProt Q9UM73); assay: Inhibition of human recombinant ALK at 15 nM in presence of ATP by radiometric assay relative to control; procedure, shortened: as §1
[8] = target: Cyclin-dependent kinase 5 (Homo sapiens) (UniProt Q00535); assay: Inhibition of human recombinant CDK5 at 15 nM in presence of ATP by radiometric assay relative to control
[9] = target: Insulin-like growth factor 1 receptor (Homo sapiens) (UniProt P08069); assay: Inhibition of human recombinant IGF1R at 15 nM in presence of ATP by radiometric assay relative to control
[10] = target: T2, Mitogen-activated protein kinase kinase kinase 2 (Homo sapiens) (UniProt Q9Y2U5); assay: Inhibition of human recombinant MAP3K2 at 15 nM in presence of ATP by radiometric assay relative to control
T2 sequence (whole entry): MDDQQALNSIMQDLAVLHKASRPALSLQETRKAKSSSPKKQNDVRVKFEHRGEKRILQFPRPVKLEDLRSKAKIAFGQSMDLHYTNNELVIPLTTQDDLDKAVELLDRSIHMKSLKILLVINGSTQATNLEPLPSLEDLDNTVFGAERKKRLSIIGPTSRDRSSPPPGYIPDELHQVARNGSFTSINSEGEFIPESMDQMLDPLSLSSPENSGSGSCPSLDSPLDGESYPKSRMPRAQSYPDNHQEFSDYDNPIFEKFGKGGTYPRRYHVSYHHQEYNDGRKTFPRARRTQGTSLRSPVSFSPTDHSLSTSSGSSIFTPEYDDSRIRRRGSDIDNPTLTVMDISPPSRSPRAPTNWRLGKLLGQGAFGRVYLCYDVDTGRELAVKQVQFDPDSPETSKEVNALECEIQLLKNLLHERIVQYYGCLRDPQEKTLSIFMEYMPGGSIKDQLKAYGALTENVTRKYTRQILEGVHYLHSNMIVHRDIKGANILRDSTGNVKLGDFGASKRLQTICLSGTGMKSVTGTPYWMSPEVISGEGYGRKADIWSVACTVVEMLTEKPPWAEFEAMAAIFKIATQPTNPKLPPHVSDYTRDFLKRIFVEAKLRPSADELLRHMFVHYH

[11] = target: Non-receptor tyrosine-protein kinase TYK2 (Homo sapiens) (UniProt P29597); assay: Inhibition of human recombinant TYK2 at 15 nM in presence of ATP by radiometric assay relative to control
[12] = target: Mast/stem cell growth factor receptor Kit (Homo sapiens) (UniProt P10721); assay: Inhibition of human recombinant KIT at 15 nM related to control ULK1
[13] = target: T3, Serine/threonine-protein kinase haspin (Homo sapiens) (UniProt Q8TF76); assay: Inhibition of human recombinant Haspin at 40 nM related to control ULK1
T3 sequence (whole entry): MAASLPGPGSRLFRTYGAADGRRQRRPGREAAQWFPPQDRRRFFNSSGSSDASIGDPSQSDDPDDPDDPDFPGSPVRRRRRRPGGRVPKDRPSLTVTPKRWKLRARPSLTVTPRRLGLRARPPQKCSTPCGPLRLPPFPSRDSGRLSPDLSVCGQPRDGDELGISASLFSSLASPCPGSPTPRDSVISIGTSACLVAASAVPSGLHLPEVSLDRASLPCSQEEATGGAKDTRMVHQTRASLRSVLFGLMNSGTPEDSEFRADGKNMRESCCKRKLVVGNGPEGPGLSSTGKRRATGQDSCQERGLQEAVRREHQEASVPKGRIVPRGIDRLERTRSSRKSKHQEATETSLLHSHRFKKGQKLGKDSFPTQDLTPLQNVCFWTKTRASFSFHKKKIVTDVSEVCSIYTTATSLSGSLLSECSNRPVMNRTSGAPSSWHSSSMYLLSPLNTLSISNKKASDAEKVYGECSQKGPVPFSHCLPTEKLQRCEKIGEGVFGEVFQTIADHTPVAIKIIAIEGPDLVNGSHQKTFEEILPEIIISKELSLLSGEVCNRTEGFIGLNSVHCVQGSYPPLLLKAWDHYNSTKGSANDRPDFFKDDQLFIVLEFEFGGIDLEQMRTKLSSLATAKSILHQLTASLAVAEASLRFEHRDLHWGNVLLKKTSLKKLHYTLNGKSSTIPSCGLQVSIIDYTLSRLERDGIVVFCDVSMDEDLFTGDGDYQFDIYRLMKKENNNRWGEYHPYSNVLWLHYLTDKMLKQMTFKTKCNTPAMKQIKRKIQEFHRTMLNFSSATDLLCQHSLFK

[14] = target: Serine/threonine-protein kinase PAK 4 (Homo sapiens) (UniProt O96013); assay: Inhibition of human recombinant PAK4 at 40 nM related to control ULK1
[15] = target: BDNF/NT-3 growth factors receptor (Homo sapiens) (UniProt Q16620); assay: Inhibition of human recombinant TRKB at 40 nM related to control ULK1

Sequence of ALK tyrosine kinase receptor (Homo sapiens) (Q9UM73 19-1620 limits assumed): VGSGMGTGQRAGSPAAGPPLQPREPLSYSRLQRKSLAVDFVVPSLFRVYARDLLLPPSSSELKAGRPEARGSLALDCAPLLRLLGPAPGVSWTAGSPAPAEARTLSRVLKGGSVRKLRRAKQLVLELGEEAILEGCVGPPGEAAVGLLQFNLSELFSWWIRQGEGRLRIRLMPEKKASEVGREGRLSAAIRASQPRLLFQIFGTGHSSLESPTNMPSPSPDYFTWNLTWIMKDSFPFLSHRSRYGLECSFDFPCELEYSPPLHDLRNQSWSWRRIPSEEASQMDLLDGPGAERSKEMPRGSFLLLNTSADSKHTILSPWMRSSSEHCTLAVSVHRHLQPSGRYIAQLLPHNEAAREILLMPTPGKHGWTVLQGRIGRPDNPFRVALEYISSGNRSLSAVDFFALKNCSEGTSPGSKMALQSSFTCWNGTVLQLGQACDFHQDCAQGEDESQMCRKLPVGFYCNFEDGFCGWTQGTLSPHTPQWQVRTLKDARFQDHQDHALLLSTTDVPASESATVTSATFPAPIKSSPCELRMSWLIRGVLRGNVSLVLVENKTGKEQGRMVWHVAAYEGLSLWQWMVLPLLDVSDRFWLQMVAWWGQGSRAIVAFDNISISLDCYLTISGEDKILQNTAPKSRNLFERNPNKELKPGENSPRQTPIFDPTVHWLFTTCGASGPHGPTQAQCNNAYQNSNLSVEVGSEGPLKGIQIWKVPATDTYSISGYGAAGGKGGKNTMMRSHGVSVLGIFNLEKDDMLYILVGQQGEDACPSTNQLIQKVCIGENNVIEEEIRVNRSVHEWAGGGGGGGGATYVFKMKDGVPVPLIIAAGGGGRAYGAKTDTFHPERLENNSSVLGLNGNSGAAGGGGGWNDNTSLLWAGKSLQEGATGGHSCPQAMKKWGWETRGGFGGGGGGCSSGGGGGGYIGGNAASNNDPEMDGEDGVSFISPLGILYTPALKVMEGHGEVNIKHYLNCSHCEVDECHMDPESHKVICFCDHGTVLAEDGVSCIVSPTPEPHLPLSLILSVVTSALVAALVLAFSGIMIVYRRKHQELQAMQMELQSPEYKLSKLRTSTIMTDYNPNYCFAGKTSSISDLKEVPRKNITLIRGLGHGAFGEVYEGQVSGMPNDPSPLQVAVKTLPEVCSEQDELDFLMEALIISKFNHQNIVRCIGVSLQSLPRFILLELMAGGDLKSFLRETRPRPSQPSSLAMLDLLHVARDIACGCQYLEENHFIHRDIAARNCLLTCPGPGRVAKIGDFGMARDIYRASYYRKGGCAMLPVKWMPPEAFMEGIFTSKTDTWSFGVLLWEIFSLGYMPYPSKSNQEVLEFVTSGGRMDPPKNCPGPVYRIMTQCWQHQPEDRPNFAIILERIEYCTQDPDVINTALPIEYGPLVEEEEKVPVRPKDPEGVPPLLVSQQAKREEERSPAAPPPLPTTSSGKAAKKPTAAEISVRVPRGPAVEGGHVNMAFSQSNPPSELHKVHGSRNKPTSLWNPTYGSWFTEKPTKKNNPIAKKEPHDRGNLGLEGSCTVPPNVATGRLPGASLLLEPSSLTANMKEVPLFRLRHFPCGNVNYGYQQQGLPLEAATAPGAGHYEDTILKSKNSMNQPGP
Sequence of Serine/threonine-protein kinase PAK 1 (Homo sapiens) (Q13153 whole entry, looked up): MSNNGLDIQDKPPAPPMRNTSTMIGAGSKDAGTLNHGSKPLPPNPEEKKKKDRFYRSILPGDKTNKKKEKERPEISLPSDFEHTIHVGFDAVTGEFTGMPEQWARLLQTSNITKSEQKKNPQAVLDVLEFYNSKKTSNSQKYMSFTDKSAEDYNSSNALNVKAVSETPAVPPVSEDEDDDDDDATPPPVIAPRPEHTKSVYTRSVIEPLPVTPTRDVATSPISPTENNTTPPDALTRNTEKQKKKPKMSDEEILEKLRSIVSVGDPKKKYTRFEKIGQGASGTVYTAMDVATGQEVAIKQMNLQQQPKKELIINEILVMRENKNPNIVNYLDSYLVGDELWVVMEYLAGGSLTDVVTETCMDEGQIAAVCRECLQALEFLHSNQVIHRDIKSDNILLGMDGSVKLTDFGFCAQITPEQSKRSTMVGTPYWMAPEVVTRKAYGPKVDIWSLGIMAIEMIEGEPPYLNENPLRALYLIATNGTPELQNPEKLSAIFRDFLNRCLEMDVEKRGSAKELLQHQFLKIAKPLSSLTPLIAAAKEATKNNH
Sequence of Fibroblast growth factor receptor 2 (Homo sapiens) (P21802 22-821 limits assumed): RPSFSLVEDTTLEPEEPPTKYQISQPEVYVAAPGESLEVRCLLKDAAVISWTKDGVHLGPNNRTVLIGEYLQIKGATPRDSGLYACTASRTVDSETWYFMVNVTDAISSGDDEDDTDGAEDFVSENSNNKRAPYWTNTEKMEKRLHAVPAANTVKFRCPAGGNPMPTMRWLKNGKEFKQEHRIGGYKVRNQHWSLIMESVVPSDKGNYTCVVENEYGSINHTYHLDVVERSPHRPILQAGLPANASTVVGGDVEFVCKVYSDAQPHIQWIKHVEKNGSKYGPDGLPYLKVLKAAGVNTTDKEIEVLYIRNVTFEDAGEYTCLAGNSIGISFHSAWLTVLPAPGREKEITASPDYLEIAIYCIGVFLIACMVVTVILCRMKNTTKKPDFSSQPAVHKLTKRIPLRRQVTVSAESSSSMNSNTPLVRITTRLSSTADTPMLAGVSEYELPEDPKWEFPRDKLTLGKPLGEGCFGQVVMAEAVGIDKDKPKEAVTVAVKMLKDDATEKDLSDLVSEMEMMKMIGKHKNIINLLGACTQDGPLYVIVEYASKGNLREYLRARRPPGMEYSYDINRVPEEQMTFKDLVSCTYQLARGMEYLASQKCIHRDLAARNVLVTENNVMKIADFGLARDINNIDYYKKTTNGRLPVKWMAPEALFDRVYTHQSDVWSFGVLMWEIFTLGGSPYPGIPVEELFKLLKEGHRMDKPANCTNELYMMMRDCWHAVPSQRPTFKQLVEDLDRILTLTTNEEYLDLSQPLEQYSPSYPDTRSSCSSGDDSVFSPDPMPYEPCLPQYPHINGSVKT
Sequence of Cyclin-dependent kinase 5 (Homo sapiens) (Q00535 whole entry, looked up): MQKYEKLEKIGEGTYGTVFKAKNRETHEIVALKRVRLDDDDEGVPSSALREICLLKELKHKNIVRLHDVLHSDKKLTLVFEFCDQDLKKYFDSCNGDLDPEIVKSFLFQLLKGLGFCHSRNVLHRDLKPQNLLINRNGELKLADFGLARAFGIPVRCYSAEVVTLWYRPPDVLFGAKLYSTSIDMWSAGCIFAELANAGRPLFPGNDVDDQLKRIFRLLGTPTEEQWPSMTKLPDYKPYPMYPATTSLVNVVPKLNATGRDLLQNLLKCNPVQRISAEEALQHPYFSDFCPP
Sequence of Ribosomal protein S6 kinase alpha-5 (Homo sapiens) (O75582 whole entry, looked up, canonical isoform): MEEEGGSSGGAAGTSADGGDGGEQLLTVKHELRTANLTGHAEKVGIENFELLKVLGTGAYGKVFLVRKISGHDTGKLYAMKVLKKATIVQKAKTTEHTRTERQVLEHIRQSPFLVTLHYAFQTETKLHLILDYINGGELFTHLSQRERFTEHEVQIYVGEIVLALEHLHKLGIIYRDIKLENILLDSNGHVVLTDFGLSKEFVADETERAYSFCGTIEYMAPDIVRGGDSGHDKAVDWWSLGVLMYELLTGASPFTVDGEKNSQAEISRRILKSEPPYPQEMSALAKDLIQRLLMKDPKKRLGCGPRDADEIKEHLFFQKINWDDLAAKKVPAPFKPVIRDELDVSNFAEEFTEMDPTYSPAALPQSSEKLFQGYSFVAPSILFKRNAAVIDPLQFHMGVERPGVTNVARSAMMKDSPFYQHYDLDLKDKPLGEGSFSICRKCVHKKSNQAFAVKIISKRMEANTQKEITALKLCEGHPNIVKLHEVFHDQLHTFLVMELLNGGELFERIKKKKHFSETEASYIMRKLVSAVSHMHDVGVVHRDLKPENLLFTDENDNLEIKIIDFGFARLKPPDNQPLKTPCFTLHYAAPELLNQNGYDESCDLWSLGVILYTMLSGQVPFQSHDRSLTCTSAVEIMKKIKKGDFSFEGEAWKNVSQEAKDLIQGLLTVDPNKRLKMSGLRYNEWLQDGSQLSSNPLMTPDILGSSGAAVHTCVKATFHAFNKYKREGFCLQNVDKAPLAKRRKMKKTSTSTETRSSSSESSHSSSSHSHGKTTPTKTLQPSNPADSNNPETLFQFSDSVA
Sequence of Rhodopsin kinase GRK7 (Homo sapiens) (Q8WTQ7 whole entry, looked up): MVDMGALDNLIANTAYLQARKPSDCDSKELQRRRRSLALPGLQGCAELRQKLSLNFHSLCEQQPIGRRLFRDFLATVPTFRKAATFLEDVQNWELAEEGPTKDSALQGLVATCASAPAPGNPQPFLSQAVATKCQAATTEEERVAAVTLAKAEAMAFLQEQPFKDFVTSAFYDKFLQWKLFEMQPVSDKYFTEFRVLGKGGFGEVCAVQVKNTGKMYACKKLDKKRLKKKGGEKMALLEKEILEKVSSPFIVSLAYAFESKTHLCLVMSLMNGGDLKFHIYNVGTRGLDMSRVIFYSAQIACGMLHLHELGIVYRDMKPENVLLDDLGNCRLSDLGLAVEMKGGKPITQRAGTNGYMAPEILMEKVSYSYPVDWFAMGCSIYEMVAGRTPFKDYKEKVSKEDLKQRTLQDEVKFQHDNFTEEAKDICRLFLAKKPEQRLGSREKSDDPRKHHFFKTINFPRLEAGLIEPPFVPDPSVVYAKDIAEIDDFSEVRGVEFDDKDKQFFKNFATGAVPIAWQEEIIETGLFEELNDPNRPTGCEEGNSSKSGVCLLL

inhibition [1]: 0%
fold change (FC) [2]: 0.28
fold change (FC) [3]: 0.15
fold change (FC) [4]: 0
fold change (FC) [5]: 0.27
inhibition [6]: 10%
SMILES: CNC(=O)c1ccccc1Oc1nc(Nc2cc(OC)c(OC)c(OC)c2)ncc1Br

inhibition [7]: 0%
inhibition [8]: 23%
inhibition [9]: 0%
inhibition [10]: 3%
inhibition [11]: 2%
fold change (FC) [12]: 0
SMILES: CC(C)[C@H](NC(=O)c1cc(-c2cnn3cc(-c4ccc(OCCN5CCCCC5)cc4)cnc23)cs1)C(F)(F)F

fold change (FC) [13]: 0.01
fold change (FC) [14]: 0.11
fold change (FC) [15]: 0.26
SMILES: O=C(N[C@@H](C1CC1)C(F)(F)F)c1cc(-c2cnn3cc(-c4ccc(F)cc4)cnc23)cs1
